Measurements taken from paper PMC5625166 (Pharmacology Research & Perspectives, 2017).
Where two headings read alike, the source gives them in different places.

Legend:
[1] = target: CYP2E1 (Homo sapiens, UniProt P05181); experiment: CYP2E1 inhibition assay; type: biochemical; conditions: for inhibition at 1 h: CYP2E1 baculosomes, pH 7.4, probe para-nitrophenol (p-NP); for inhibition at saturating substrate concentration: in words; for Inhibition type: p-NP 5-100 μmol/L, inhibitor 5-200 μmol/L, goodness-of-fit
Summary of the method: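 p-NP hydroxylation by CYP2E1 baculosomes (2 pmol/μL) in 50 mmol/L potassium phosphate, pH 7.4. p-NP at 5–100 μmol/L (five levels) and inhibitor at 5–200 μmol/L (six levels). Pre-incubated 5 min at 37°C, then NADPH added (26 mmol/L) and run 1 h at 37°C. Stopped with TCA, neutralized with NaOH, absorbance read at 535 nm. Activity normalized to vehicle. IC50, Km/Vmax and Ki/inhibition type fitted by nonlinear regression; four replicates.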

[2] = Preliminary toxicity / cell death of DAS analogs; type: cell-based; conditions: 200 μmol/L, 6 days of treatment, unpublished
[3] = test system: CYP2E1; conditions: acetone-induced rat microsome; ref Brady et al. 1991; cited from earlier work
[4] = K i, noncompetitive inhibition, mean ± SE, four replicates
[5] = K i, uncompetitive inhibition, mean ± SE, four replicates
[6] = 100 μmol/L p-NP, mean ± SE, four replicates
[7] = competitive inhibition, mean ± SE, four replicates

CYP2E1 (Homo sapiens, UniProt P05181), sequence (P05181 whole entry): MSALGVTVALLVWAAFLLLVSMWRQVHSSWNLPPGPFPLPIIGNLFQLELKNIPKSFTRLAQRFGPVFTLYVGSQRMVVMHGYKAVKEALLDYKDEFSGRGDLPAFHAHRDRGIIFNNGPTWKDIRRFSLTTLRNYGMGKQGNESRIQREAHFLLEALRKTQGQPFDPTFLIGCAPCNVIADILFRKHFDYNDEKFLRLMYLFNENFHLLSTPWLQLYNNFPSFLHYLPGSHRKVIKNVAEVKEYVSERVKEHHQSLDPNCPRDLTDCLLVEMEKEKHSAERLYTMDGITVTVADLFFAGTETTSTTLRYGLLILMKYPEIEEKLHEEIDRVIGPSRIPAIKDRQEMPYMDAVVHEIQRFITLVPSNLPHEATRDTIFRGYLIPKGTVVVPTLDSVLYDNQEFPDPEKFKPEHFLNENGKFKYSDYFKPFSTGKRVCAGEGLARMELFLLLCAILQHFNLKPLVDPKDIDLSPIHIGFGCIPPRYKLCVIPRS

| SMILES | IC50 [1] [µM] | inhibition at 1 h [1] [%] | Ki [1, 4] [µM] | Ki [1, 5] [µM] | Maximal inhibition (%) [1] [%] | IC50 [1, 6] [µM] | Ki [1, 7] [µM] | inhibition at saturating substrate concentration [1] | Inhibition type [1] | toxicity [2] | IC50 ([1]; 100 μmol/L p-NP, mean ± SE, four replicates, listed as AMS) [µM] | Ki ([1]; K i, competitive inhibition, mean ± SE, four replicates) [µM] | Inhibition type ([1]; listed as DAS) | Inhibition type [3] |
| --- | --- | --- | --- | --- | --- | --- | --- | --- | --- | --- | --- | --- | --- | --- |
| C=CCOCCN [2‐(prop‐2‐en‐1‐yloxy) ethan‐1‐amine] | 43.7 ± 1.4 | 71 | 34.1 ± 3.3 | 19.3 ± 2.3 |  |  |  |  |  |  |  |  |  |  |
| C=CCCCCN [5‐hexen‐1‐amine (5, 1 HA), 5‐hexen‐1‐amine] | 74.7 ± 1.2 | 75 | ~10.5 | ~7.3 |  |  |  |  |  |  |  |  |  |  |
| C=CCOCC(N)=O [2‐prop‐2‐enoxyacetamide (PEXA), 2‐prop‐2‐enoxyacetamide] | 91.4 ± 1.6 | 20 | 363 ± 64 | 246 ± 47 |  |  |  |  |  |  |  |  |  |  |
| c1ccsc1 [Thiophene (TP), thiophene] |  |  |  |  | 98 | 19.4 ± 1.1 | 7.7 ± 1.2 | complete inhibition | Competitive | did not show any significant toxicities |  |  |  |  |
| C=CCSC [Allyl methyl sulfide (AMS), allyl methyl sulfide] |  |  |  |  | 100 | 11.4 ± 1.1 | 4.4 ± 0.9 | complete inhibition | Competitive |  | 11.4 ± 1.1 |  |  |  |
| C=CCSCC=C [Diallyl sulfide (DAS), Diallyl sulfide, reference compound] | 17.3 ± 1.1 | 97 |  |  |  |  |  |  | Competitive |  |  | 6.3 ± 1 | competitive inhibition kinetics | competitive inhibition |
